We go through two molecules from ChEMBL document CHEMBL4368872, “Synthesis and anticonvulsant activity of phenoxyacetyl derivatives of amines, including aminoalkanols and amino acids” (Medchemcomm, 2018).

Series [1] in a line: Protection index, ratio of TD50 for neurotoxicity in po dosed Sprague-Dawley rat to ED50 for anticonvulsant activity in Sprague-Dawley rat model of maximal electroshock-induced seizure. In kind it is toxicity, organism-based. The following applies: in vivo, read-out: Ratio TD50/ED50. Put shortly:
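The rat p.o. protective index is TD50 (rotarod) / ED50 (MES, 150 mA). Both values were calculated by probit analysis.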

In series [2] the test system is Rattus norvegicus. Description: Anticonvulsant activity in hippocampal kindling Sprague-Dawley rat model assessed as decrease of seizure score at 100 mg/kg, ip administered as single dose measured up to 135 mins. The series is classed as functional, organism-based. Put shortly:
(§1)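 Rats implanted with a hippocampal electrode and kindled with suprathreshold trains (200 µA, 10 s, 50 Hz) every 30 min for 6 h on alternate days until fully kindled. One week later they received a single i.p. dose. Seizure score (Racine scale) and afterdischarge duration were recorded at 0–135 min and compared with the control stimulus given 15 min before dosing; each animal served as its own control. Values are mean ± SEM.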

Series [3] can be described thus: Neurotoxicity in Sprague-Dawley rat at 100 mg/kg, ip measured after 4 hrs by rotarod test. In kind it is toxicity, organism-based. The following applies: in vivo. In outline: (§2)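 Rat neurotoxicity after i.p. or p.o. dosing was scored as animals impaired / animals tested at each time point. For p.o. dosing, TD50 was obtained by probit analysis.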
Series [4] in a line: Neurotoxicity in Sprague-Dawley rat at 300 mg/kg, ip measured after 2 hrs by rotarod test. The series is classed as toxicity, organism-based. As to conditions: in vivo. In outline: as §2
Series [5] concerns Rattus norvegicus. Put plainly: Anticonvulsant activity in hippocampal kindling Sprague-Dawley rat model assessed as after discharge time at 100 mg/kg, ip administered as single dose measured after 15 mins. The series is classed as functional. In outline:
as §1

Series [6] in a line: Neurotoxicity in po dosed Sprague-Dawley rat by rotarod test. The series is classed as toxicity, organism-based. The following applies: in vivo. Put shortly: as §2
Series [7] in a line: Neurotoxicity in Sprague-Dawley rat at 30 mg/kg, ip measured after 0.5 hrs by rotarod test. The series is classed as toxicity, organism-based. The following applies: in vivo. In outline: as §2
A short description of series [8]: Neurotoxicity in Sprague-Dawley rat at 30 mg/kg, ip measured after 2 hrs by rotarod test. The series is classed as toxicity, organism-based. The following applies: in vivo. In outline: as §2
Series [9] is described as follows: Neurotoxicity in CF-1 mouse at 220 mg/kg, ip measured after 0.25 hrs by rotarod test. As to conditions: in vivo. In kind it is toxicity, organism-based. In outline:
(§3)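 Mice dosed i.p. were placed on a 1 in. knurled rod turning at 6 rpm. Toxicity was scored as failure to keep balance for at least 1 min, i.e. falling off three or more times. Results are reported as animals showing toxicity / animals tested at each time point.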

Series [10] in a line: Protection index, ratio of TD50 for neurotoxicity in ip dosed CF-1 mouse to ED50 for anticonvulsant activity in CF-1 mouse model of maximal electroshock-induced seizure. The following applies: in vivo, read-out: Ratio TD50/ED50. The series is classed as toxicity, organism-based.
Series [11] can be described thus: Neurotoxicity in Sprague-Dawley rat at 300 mg/kg, ip measured after 4 hrs by rotarod test. The series is classed as toxicity, organism-based. As to conditions: in vivo. In outline:
as §2

The nature of series [12]: Neurotoxicity in Sprague-Dawley rat at 300 mg/kg, ip measured after 1 hr by rotarod test. The following applies: in vivo. The series is classed as toxicity, organism-based. Put shortly: as §2
The test system of series [13] is Rattus norvegicus. Description: Anticonvulsant activity in hippocampal kindling Sprague-Dawley rat model assessed as after discharge time at 50 mg/kg, ip administered as single dose measured after 75 mins. The series is classed as functional. In outline:
as §1

Series [14] deals with Astrocyte. Put plainly: Cytotoxicity against mouse astrocytes at 10 to 200 uM after 24 hrs by MTT assay. In kind it is cell-based. Put shortly:
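Mouse astrocyte line (CRL-2541) grown in DMEM with 10% FBS at 37 °C, 5% CO2. Seeded at 1×10^4 per well in 1% FBS medium, treated with 10–200 µM for 24 h against vehicle controls. MTT reagent added for 4 h at 37 °C, crystals dissolved, absorbance read at 570 nm.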

Series [15] has as its system Rattus norvegicus. Description: Anticonvulsant activity in hippocampal kindling Sprague-Dawley rat model assessed as after discharge time at 50 mg/kg, ip administered as single dose measured after 15 mins. In kind it is functional. Put shortly: as §1
Series [16] has as its system Mus musculus. Description: Anticonvulsant activity in CF-1 mouse model of maximal electroshock-induced seizure assessed as suppression of tonic hind limb extension at 110 mg/kg, ip measured at 0.25 hrs post dose. The series is classed as functional, organism-based. In outline: (§4)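 Mice dosed i.p. and given maximal electroshock at 50 mA. Read-out is protection, reported as number protected / number tested at 0.25, 0.5, 1 and 4 h after dosing.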

In series [17] the test system is Rattus norvegicus. Description: Anticonvulsant activity in hippocampal kindling Sprague-Dawley rat model assessed as after discharge time at 100 mg/kg, ip administered as single dose measured immediately. The series is classed as functional. Put shortly:
as §1

Series [18] in a line: Neurotoxicity in CF-1 mouse at 100 mg/kg, ip measured after 0.25 hrs by rotarod test. In kind it is toxicity, organism-based. As to conditions: in vivo. In outline:
as §3

The test system of series [19] is Rattus norvegicus. Description: Anticonvulsant activity in hippocampal kindling Sprague-Dawley rat model assessed as after discharge time at 100 mg/kg, ip administered as single dose measured after 75 mins. In kind it is functional. In outline:
as §1

In series [20] the test system is Rattus norvegicus. Put plainly: Anticonvulsant activity in po dosed Sprague-Dawley rat model of maximal electroshock-induced seizure assessed as suppression of tonic hind limb extension. In kind it is functional. Put shortly:
(§5)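 Rats dosed p.o. and tested by MES at 150 mA. ED50 derived by probit analysis from quantitative dose groups, run at the time of peak effect (hours).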

Series [21] relates to Rattus norvegicus. Put plainly: Anticonvulsant activity in hippocampal kindling Sprague-Dawley rat model assessed as after discharge time at 100 mg/kg, ip administered as single dose measured after 135 mins. The series is classed as functional. In outline:
as §1

Series [22] relates to Astrocyte. Description: Cytotoxicity against human astrocytes at 10 to 200 uM after 24 hrs by MTT assay. In kind it is cell-based. Put shortly: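 Human astrocytes derived from iPSCs via neural stem cells (7 days neural induction, then 17 days in astrocyte growth medium; GFAP-confirmed). Cells seeded at 1×10^4 per well in 1% FBS medium the day before, then exposed to 10–200 µM for 24 h with vehicle controls. MTT added for 4 h at 37 °C, formazan dissolved, OD read at 570 nm.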

The nature of series [23]: Neurotoxicity in Sprague-Dawley rat assessed as abnormal behavior at 100 mg/kg, ip administered as single dose measured after 0.25 hrs by rotarod test. In kind it is toxicity, organism-based. As to conditions: in vivo. Put shortly: as §2
Series [24] relates to Rattus norvegicus. Put plainly: Anticonvulsant activity in po dosed Sprague-Dawley rat model of maximal electroshock-induced seizure assessed as time required for suppression of tonic hind limb extension. In kind it is functional. Put shortly: as §5
Series [25] is described as follows: Neurotoxicity in Sprague-Dawley rat at 100 mg/kg, ip measured after 2 hrs by rotarod test. In kind it is toxicity, organism-based. As to conditions: in vivo, 2 h. Put shortly:
as §2

Series [26] is described as follows: Neurotoxicity in CF-1 mouse at 220 mg/kg, ip measured after 4 hrs by rotarod test. The series is classed as toxicity, organism-based. The following applies: in vivo. In outline: as §3
Series [27] relates to Astrocyte. Put plainly: Cytotoxicity against mouse astrocytes at 10 to 200 uM after 24 hrs by neutral red staining based microscopic analysis. In kind it is cell-based. Put shortly:
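Mouse astrocyte line seeded at 1×10^4 per well, treated 24 h later with 10–200 µM for 24 h. Medium then replaced with neutral red (4 µg ml⁻¹) in EMEM with 5% FBS for 3 h. Cells washed, dye extracted in ethanol/water/acetic acid, A540 read. Cytotoxicity (%) = (1 − sample A540/control A540) × 100.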

In series [28] the test system is Mus musculus. Description: Anticonvulsant activity in CF-1 mouse model of maximal electroshock-induced seizure assessed as suppression of tonic hind limb extension at 110 mg/kg, ip measured at 0.5 hrs post dose. In kind it is functional, organism-based. Put shortly:
as §4

Series [29] is described as follows: Neurotoxicity in Sprague-Dawley rat at 100 mg/kg, ip measured after 0.25 hrs by rotarod test. In kind it is toxicity, organism-based. The following applies: in vivo. Put shortly: as §2
In series [30] the test system is Mus musculus. Put plainly: Anticonvulsant activity in CF-1 mouse model of maximal electroshock-induced seizure assessed as suppression of tonic hind limb extension at 100 mg/kg, ip measured at 0.25 hrs post dose. In kind it is functional, organism-based. Put shortly: as §4
Series [31] in a line: Neurotoxicity in CF-1 mouse at 300 mg/kg, ip measured after 0.5 hrs by rotarod test. The series is classed as toxicity, organism-based. The following applies: in vivo. In outline:
as §3

Calls of active or inactive are those of the source.

`Cc1cccc(C)c1OCC(=O)N[C@H](C)CO`: the selectivity ratio in series [1] was more than 41.6; in series [10] it was 1.43. Besides, the result in the series on Rattus norvegicus [2] and in the series on Mus musculus [16] was Active. Moreover, the Activity result in series [3] is given as “Non-Toxic”; in series [4] it was “Toxic”; in series [7], “Non-Toxic”; in series [8], “Non-Toxic”; in [9], “Toxic”; in [11], “Toxic”. Further, the Activity result in series [12] is “Toxic”; in the series on Astrocyte [14] it was “Non-Toxic”; in series [18] it was “Non-Toxic”; in the series on Astrocyte [22] it was “Non-Toxic”; in series [23] it was “Toxic”; in series [25], “Non-Toxic”. Further, the Activity result (in series [26]; in the series with Astrocyte [27]) was “Non-Toxic” in each case. Further, the Time is reported as 48 s with Rattus norvegicus [5]; 75 s in the series on Rattus norvegicus [13]; 71 s in the series with Rattus norvegicus [15]; 68 s in the series with Rattus norvegicus [17]; 80 s with Rattus norvegicus [19]; 76 s in the series on Rattus norvegicus [21]. Also, the Time in the series with Rattus norvegicus [24] turned out to be 0.5 h. The molecule also displayed a TD50 in series [6] of more than 500 mg/kg. Also, the ED50 in the series with Rattus norvegicus [20] was determined as 12 mg/kg. The outcome in the series with Mus musculus [28] was inactive.

In the case of `CCC(O)CNC(=O)COc1c(C)cccc1C` (stereo unspecified), the Activity result in series [29] is given as “Active”; in [31] it was “Toxic”. Further, the result in the series with Mus musculus [30] was Active.
